From ChEMBL document CHEMBL2177030
Activity calls are given as the source filed them. No cut-off for these calls is given here.

Legend:
[1] = tested on: Mycobacterium tuberculosis; experiment: Inhibition of Mycobacterium tuberculosis LipY pre-incubated for 30 mins with enzyme before substrate addition by pH-stat technique
Outline: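 Without NaTDC, LipY was incubated 30 min at 25 °C with inhibitor at xI 2–100. Residual activity was determined by pH-stat at 37 °C on TC4 in 2.5 mM Tris-HCl pH 7.5, 300 mM NaCl, 3 mM NaTDC. xI50 was taken from activity versus molar excess. Isopropanol-only controls were run. At least duplicate.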

[2] = target: T1, Cutinase 1 (Fusarium vanettenii) (UniProt P00590); experiment: Inhibition of Fusarium solani pisi cutinase pre-incubated for 30 mins with enzyme before substrate addition by pH-stat technique
T1 sequence (whole entry): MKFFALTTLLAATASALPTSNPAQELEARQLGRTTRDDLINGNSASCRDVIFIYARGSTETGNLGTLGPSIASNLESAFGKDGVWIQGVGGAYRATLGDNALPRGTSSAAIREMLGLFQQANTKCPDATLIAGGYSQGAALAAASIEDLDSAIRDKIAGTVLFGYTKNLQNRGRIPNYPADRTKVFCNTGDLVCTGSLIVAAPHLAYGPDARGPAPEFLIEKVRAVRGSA
Outline: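 Cutinase was preincubated for 30 min at 25 °C in 2 mM NaTDC, substrate absent, at inhibitor molar excess xI 2, 4, 20, 40 or 100. Residual activity was measured by pH-stat at 37 °C on TC4 emulsion at pH 8.0 with 0.25 mM NaTDC. xI50 is the molar excess giving 50% activity. Isopropanol controls were run. At least duplicate.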

[3] = target: T2, Pancreatic lipase-related protein 2 (Cavia porcellus) (UniProt P81139); experiment: Inhibition of guinea pig recombinant PLRP2 expressed in Aspergillus oryzae at 200 molar excess compound concentration pre-incubated for 2 hrs with enzyme before substrate addition by pH-stat technique
T2 sequence (whole entry): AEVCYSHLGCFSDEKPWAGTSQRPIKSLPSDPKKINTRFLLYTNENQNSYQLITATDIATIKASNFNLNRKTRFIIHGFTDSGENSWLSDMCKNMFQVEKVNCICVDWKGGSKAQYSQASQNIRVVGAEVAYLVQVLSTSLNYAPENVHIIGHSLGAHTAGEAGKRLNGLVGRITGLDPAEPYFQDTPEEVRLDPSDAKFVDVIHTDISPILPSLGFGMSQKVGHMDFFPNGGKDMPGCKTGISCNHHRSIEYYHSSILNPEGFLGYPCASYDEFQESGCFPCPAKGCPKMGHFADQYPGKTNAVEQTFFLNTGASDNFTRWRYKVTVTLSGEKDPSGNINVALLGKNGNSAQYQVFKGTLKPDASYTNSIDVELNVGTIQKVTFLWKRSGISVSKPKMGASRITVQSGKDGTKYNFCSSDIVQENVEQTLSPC

[4] = target: T3, Pancreatic triacylglycerol lipase (Homo sapiens) (UniProt P16233); experiment: Inhibition of human recombinant pancreatic lipase expressed in Pichia pastoris at 200 molar excess compound concentration pre-incubated for 2 hrs with enzyme before substrate addition by pH-stat technique
T3 sequence (whole entry): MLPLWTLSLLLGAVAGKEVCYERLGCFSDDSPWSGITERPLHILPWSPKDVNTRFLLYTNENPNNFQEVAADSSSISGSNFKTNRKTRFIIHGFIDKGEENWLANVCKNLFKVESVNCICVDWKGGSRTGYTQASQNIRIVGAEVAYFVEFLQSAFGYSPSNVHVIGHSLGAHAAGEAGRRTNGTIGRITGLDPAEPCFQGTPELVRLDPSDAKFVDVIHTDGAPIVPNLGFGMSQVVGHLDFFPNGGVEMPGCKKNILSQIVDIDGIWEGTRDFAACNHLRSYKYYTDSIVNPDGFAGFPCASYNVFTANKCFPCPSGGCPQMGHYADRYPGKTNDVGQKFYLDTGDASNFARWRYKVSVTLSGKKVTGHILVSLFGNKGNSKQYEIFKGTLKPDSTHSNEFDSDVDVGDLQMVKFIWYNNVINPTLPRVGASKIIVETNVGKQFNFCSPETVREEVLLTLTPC

[5] = target: T4, Gastric triacylglycerol lipase (Canis lupus familiaris) (UniProt P80035); experiment: Inhibition of dog recombinant gastric lipase expressed in transgenic maize at 200 molar excess compound concentration pre-incubated for 2 hrs with enzyme before substrate addition by pH-stat technique; type: single protein; settings: Stomach
T4 sequence (whole entry): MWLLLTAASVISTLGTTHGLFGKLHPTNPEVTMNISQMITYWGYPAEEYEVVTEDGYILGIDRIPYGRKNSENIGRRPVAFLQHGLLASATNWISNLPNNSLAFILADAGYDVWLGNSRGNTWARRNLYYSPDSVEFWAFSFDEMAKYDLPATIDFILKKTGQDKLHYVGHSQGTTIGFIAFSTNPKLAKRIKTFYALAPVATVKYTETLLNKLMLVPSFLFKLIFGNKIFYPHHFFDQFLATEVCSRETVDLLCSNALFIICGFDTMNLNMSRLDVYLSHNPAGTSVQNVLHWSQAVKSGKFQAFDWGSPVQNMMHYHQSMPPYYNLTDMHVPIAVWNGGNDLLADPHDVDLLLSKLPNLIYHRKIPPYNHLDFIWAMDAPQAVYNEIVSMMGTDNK

[6] = target: Monoacylglycerol lipase (Mycobacterium tuberculosis H37Rv) (UniProt O07427); experiment: Inhibition of Mycobacterium tuberculosis Rv0183 pre-incubated for 30 mins with enzyme before substrate addition by pH-stat technique
Outline: (§1)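 Rv0183 was preincubated 30 min at 25 °C without NaTDC at inhibitor molar excess 2, 4, 20, 40 or 100. Residual monoglyceride lipase activity was measured by pH-stat at 37 °C with MC18 emulsion, pH 8.0, 3 mM NaTDC. xI50 was read from the residual-activity curve. Solvent controls were run. At least duplicate.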

[7] = tested on: Mycobacterium tuberculosis; experiment: Inhibition of Mycobacterium tuberculosis LipY assessed as half inactivation time pre-incubated with enzyme before substrate addition by pH-stat technique
Outline: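 LipY was incubated with inhibitor at xI 4 at 25 °C without NaTDC for up to 1 h. At time points, residual activity was titrated by pH-stat at 37 °C on TC4 emulsion in 2.5 mM Tris-HCl pH 7.5, 300 mM NaCl, 3 mM NaTDC. Half-inactivation time came from the curve. Runs were done at least in duplicate.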

[8] = tested on: Mycobacterium tuberculosis; experiment: (§2) Inhibition of Mycobacterium tuberculosis LipY assessed as covalent bond formation with enzyme serine residue by measuring change in molecular weight of enzyme-compound complexes at 40 molar excess compound concentration pre-incubated for 30 mins with enzyme before substrate addition by MALDI-TOF mass spectrometry method
Outline: (§3)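 Each enzyme was preincubated with the inhibitor for 30 min at 25 °C at xI 40, with the inhibitor taken from a 5 mg/mL isopropanol stock. Intact masses of native and inhibited protein were measured by MALDI-TOF. For tryptic mapping, 5–50 pmol protein was reduced with DTT, alkylated with iodoacetamide and digested overnight at 37 °C.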

[9] = target: T3, Pancreatic triacylglycerol lipase (Homo sapiens)
[10] = target: T4, Gastric triacylglycerol lipase (Canis lupus familiaris); experiment: Inhibition of dog recombinant gastric lipase expressed in transgenic maize pre-incubated for 30 mins with enzyme before substrate addition by pH-stat technique; type: tissue-based; settings: Stomach
Outline: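 Gastric lipase was incubated 30 min at 25 °C with 4 mM NaTDC at inhibitor xI 2–100. Residual activity was measured by pH-stat at 37 °C on TC4 emulsion in 150 mM NaCl, 2 mM NaTDC, 2 µM BSA, pH 5.5. xI50 is the molar excess halving activity. At least duplicate.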

[11] = target: T2, Pancreatic lipase-related protein 2 (Cavia porcellus); experiment: Inhibition of guinea pig recombinant PLRP2 expressed in Aspergillus oryzae pre-incubated for 30 mins with enzyme before substrate addition by pH-stat technique
[12] = tested on: Mycobacterium tuberculosis; experiment: Inhibition of Mycobacterium tuberculosis LipY at 40 molar excess compound concentration pre-incubated for 30 mins with enzyme before substrate addition by pH-stat technique
[13] = target: Monoacylglycerol lipase (Mycobacterium tuberculosis H37Rv) (UniProt O07427); experiment: as §2, with “Rv0183” for “LipY”; outline: as §3
[14] = target: Monoacylglycerol lipase (Mycobacterium tuberculosis H37Rv) (UniProt O07427); experiment: Inhibition of Mycobacterium tuberculosis Rv0183 assessed as half inactivation time pre-incubated with enzyme before substrate addition by pH-stat technique
Outline: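 For the time course, Rv0183 was exposed to inhibitor at xI 4 at 25 °C without bile salt for 1 h. Residual activity was read at intervals by pH-stat at 37 °C using 100 µL MC18 in 15 mL 2.5 mM Tris-HCl pH 8.0, 150 mM NaCl, 3 mM NaTDC. t1/2 was derived from the curve. Runs were done at least in duplicate.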

[15] = target: Monoacylglycerol lipase (Mycobacterium tuberculosis H37Rv) (UniProt O07427); experiment: Inhibition of Mycobacterium tuberculosis Rv0183 assessed as residual enzyme activity pre-incubated for 30 mins with enzyme before substrate addition by pH-stat technique; outline: as §1
[16] = target: T1, Cutinase 1 (Fusarium vanettenii); experiment: as §2, with “Fusarium solani pisi cutinase” for “Mycobacterium tuberculosis LipY”; outline: as §3

Chain of Monoacylglycerol lipase (Mycobacterium tuberculosis H37Rv) (O07427 whole entry): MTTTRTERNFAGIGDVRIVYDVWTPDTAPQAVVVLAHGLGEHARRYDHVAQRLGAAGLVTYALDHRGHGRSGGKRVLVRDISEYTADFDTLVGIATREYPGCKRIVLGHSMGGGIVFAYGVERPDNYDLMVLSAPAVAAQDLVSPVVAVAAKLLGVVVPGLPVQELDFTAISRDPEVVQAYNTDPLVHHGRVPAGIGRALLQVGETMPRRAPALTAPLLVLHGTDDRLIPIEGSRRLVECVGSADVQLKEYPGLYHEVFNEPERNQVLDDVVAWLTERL

CCCCCCCCCCCCCCCCCCOP1(=O)CCCC(C(=O)OC)=C(C)O1 (configuration not stated)
XI50 [1]: 0.59 molar excess
XI50 [2]: 0.95 molar excess
inhibition [3]: inactive
inhibition [4]: inactive
inhibition [5]: inactive
XI50 [6]: inactive

CCCCCCCCCCCCCCCCOP1(=O)CCCC(C(=O)OC)=C(C)O1 (configuration not stated)
XI50 [1]: 0.83 molar excess
XI50 [2]: 0.56 molar excess
T1/2 [7]: 9.6 s
Activity [8]: 444 Da
inhibition [3]: inactive
inhibition [4]: inactive
inhibition [5]: inactive
XI50 [6]: inactive

CCCCCCCCCCC[C@@H](C[C@@H]1OC(=O)[C@H]1CCCCCC)OC(=O)[C@H](CC(C)C)NC=O
XI50 [1]: 7.07 molar excess
XI50 [2]: 2.52 molar excess
XI50 [9]: 18.4 molar excess
XI50 [10]: 5.6 molar excess
XI50 [11]: 0.53 molar excess
XI50 [6]: > 200 molar excess

CCCCCC1CCP(=O)(OC)OC(C)=C1C(=O)OC (racemic)
inhibition [12]: 14%

CCCCCCCCCCCCCCCCCC[C@@H]1CC[P@@](=O)(OC)OC(C)=C1C(=O)OC (racemic)
XI50 [1]: 0.77 molar excess
XI50 [2]: 1.18 molar excess
inhibition [3]: inactive
inhibition [4]: inactive
inhibition [5]: inactive
XI50 [6]: 3.15 molar excess

CCCCCCCCCCCCCCCCCC[C@@H]1CC[P@](=O)(OC)OC(C)=C1C(=O)OC (racemic)
XI50 [1]: 7.47 molar excess
XI50 [2]: 7.26 molar excess
inhibition [3]: inactive
inhibition [4]: inactive
inhibition [5]: inactive
XI50 [6]: > 100 molar excess

CCCCCCCCCCCCCCCC[C@@H]1CC[P@@](=O)(OC)OC(C)=C1C(=O)OC (racemic)
XI50 [1]: 0.6 molar excess
XI50 [2]: 2.54 molar excess
inhibition [3]: inactive
inhibition [4]: inactive
inhibition [5]: inactive
XI50 [6]: 1.32 molar excess

CCCCCCCCCCCCCCCC[C@@H]1CC[P@](=O)(OC)OC(C)=C1C(=O)OC (racemic)
XI50 [1]: 3.47 molar excess
XI50 [2]: 4.43 molar excess
inhibition [3]: inactive
inhibition [4]: inactive
inhibition [5]: inactive
XI50 [6]: > 100 molar excess

CCCCCCCCCCCC[C@@H]1CC[P@@](=O)(OC)OC(C)=C1C(=O)OC (racemic)
XI50 [1]: 3.46 molar excess
XI50 [2]: 2 molar excess
inhibition [3]: inactive
inhibition [4]: inactive
inhibition [5]: inactive
XI50 [6]: 5.23 molar excess

CCCCCCCCCCCC[C@@H]1CC[P@](=O)(OC)OC(C)=C1C(=O)OC (racemic)
XI50 [1]: 6.14 molar excess
XI50 [2]: 3.63 molar excess
inhibition [3]: inactive
inhibition [4]: inactive
inhibition [5]: inactive
XI50 [6]: 2.44 molar excess

CCCCCCCCCC[C@@H]1CC[P@@](=O)(OC)OC(C)=C1C(=O)OC (racemic)
XI50 [1]: 2.81 molar excess
Activity [13]: 377 Da
T1/2 [14]: 86.4 s
XI50 [2]: 1.98 molar excess
inhibition [3]: inactive
inhibition [4]: inactive
inhibition [5]: inactive
XI50 [6]: 1.13 molar excess
Activity [15]: 6%

CCCCCCCCCC[C@@H]1CC[P@](=O)(OC)OC(C)=C1C(=O)OC (racemic)
XI50 [1]: 25.8 molar excess
XI50 [2]: 14.6 molar excess
inhibition [3]: inactive
inhibition [4]: inactive
inhibition [5]: inactive
XI50 [6]: 3.57 molar excess

CCCCC[C@@H]1CC[P@@](=O)(OC)OC(C)=C1C(=O)OC (racemic)
XI50 [1]: > 100 molar excess
XI50 [2]: 1.42 molar excess
inhibition [3]: inactive
inhibition [4]: inactive
inhibition [5]: inactive
XI50 [6]: 2.7 molar excess

CCCCC[C@@H]1CC[P@](=O)(OC)OC(C)=C1C(=O)OC (racemic)
XI50 [1]: > 100 molar excess
XI50 [2]: 26.2 molar excess
inhibition [3]: inactive
inhibition [4]: inactive
inhibition [5]: inactive
XI50 [6]: 3.79 molar excess

COC(=O)C1=C(C)OP(=O)(OC)CCC1 (racemic)
XI50 [1]: > 100 molar excess
inhibition [12]: 14%
Activity [16]: 233 Da
XI50 [2]: 1.39 molar excess
inhibition [3]: inactive
inhibition [4]: inactive
inhibition [5]: inactive
XI50 [6]: 30.5 molar excess

COP1(=O)CCCC(CO)=C(C)O1 (racemic)
XI50 [1]: inactive
XI50 [2]: > 100 molar excess
inhibition [3]: inactive
inhibition [4]: inactive
inhibition [5]: inactive
XI50 [6]: inactive

CO[P@@]1(=O)CC[C@@H]2COC(=O)C2=C(C)O1 (racemic)
XI50 [1]: > 100 molar excess
inhibition [12]: 14%
XI50 [2]: 4.49 molar excess
inhibition [3]: inactive
inhibition [4]: inactive
inhibition [5]: inactive
XI50 [6]: 41.6 molar excess

CO[P@]1(=O)CC[C@@H]2COC(=O)C2=C(C)O1 (racemic)
XI50 [1]: > 100 molar excess
inhibition [12]: 14%
XI50 [2]: 8.77 molar excess
inhibition [3]: inactive
inhibition [4]: inactive
inhibition [5]: inactive
XI50 [6]: 43.2 molar excess
